Tests used:
[1] = biological target: Sodium channel protein type 9 subunit alpha (Homo sapiens, UniProt Q15858); assay: Inhibition of human Nav1.7 expressed in HEK293 cells at holding potential of -125 mV […] by patchxpress-based electrophysiology assay; type: cell-based
[2] = biological target: Sodium channel protein type 4 subunit alpha (Homo sapiens, UniProt P35499); assay: Inhibition of human Nav1.4 expressed in HEK293 cells at holding potential of -125 mV […] by patchxpress-based electrophysiology assay; type: cell-based
[3] = biological target: Sodium channel protein type 8 subunit alpha (Homo sapiens, UniProt Q9UQD0); assay: Inhibition of human Nav1.6 expressed in HEK293 cells at holding potential of -125 mV […] by patchxpress-based electrophysiology assay; type: cell-based
[4] = biological target: Sodium channel protein type 5 subunit alpha (Homo sapiens, UniProt Q14524); assay: Inhibition of human Nav1.5 expressed in HEK293 cells at holding potential of […] after 10 mins by patchxpress-based electrophysiology assay; type: cell-based
[5] = biological target: Sodium channel protein type 10 subunit alpha (Homo sapiens, UniProt Q9Y5Y9); assay: Inhibition of human Nav1.8 expressed in HEK293 cells after 10 mins by patchxpress-based electrophysiology; type: cell-based
[6] = AUCt in C57/BL6 mouse at 2 mg/kg, sc by LC-MS/MS analysis; type: ADME, organism-based; details: in vivo
Outline: (§1)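 Male C57Bl/6 mice, n = 3 per time point, given a single 2 mg/kg subcutaneous dose. Plasma levels were quantified by LC-MS/MS over time, and pharmacokinetic parameters were derived from the plasma profiles. Data are reported as mean ± SEM for each time point.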

[7] = Apparent […] clearance in C57/BL6 mouse at 2 mg/kg, sc by LC-MS/MS analysis; type: ADME, organism-based; details: in vivo; outline: as §1
[8] = Cmax in C57/BL6 mouse at 2 mg/kg, sc by LC-MS/MS analysis; type: ADME, organism-based; parameters: dose 2 mg/kg, route subcutaneous; details: in vivo; outline: as §1
[9] = MRT in C57/BL6 mouse at 2 mg/kg, sc by LC-MS/MS analysis; type: ADME, organism-based; details: in vivo; outline: as §1
[10] = Half life in C57/BL6 mouse at 2 mg/kg, sc by LC-MS/MS analysis; type: ADME, organism-based; details: in vivo; outline: as §1
[11] = Tmax in C57/BL6 mouse at 2 mg/kg, sc by LC-MS/MS analysis; type: ADME, organism-based; details: in vivo; outline: as §1
[12] = test system: Mus musculus; assay: Volume of distribution at steady state in C57/BL6 mouse at 2 mg/kg, sc by LC-MS/MS analysis; type: ADME, organism-based; details: in vivo; outline: as §1
[13] = Plasma concentration in C57/BL6 mouse at 2 mg/kg, sc after 30 mins by LC-MS/MS analysis; type: ADME, organism-based; details: in vivo, 0.5 h; outline: as §1
[14] = test system: Mus musculus; assay: In vivo inhibition of Nav1.7 in C57/BL6 mouse model of histamine-induced pruritis assessed as reduction in scratching bouts at 10 mg/kg, […] dosed 2 hrs before histamine challenge and measured for 15 mins relative to control; type: functional
[15] = Inhibition of TTX-resistant sodium channel-mediated currents in C57/BL6 mouse DRG neurons by whole cell manual patch clamp assay; details: C57/BL6, DRG neuron
[16] = biological target: T1, Sodium channel protein type 9 subunit alpha (Mus musculus, UniProt Q62205); assay: Inhibition of mouse Nav1.7 expressed in HEK293 cells after 10 mins by patchxpress-based electrophysiology; type: cell-based
[17] = biological target: T1, Sodium channel protein type 9 subunit alpha; assay: Inhibition of Nav1.7 in C57/BL6 mouse DRG neurons assessed as reduction in TTX sensitive sodium channel-mediated currents by whole cell manual patch clamp assay
[18] = test system: Mus musculus; assay: In vivo inhibition of Nav1.7 in C57/BL6 mouse model of histamine-induced pruritis assessed as reduction in scratching bouts at 0.5 mg/kg, sc dosed 2 hrs before histamine challenge and measured for 15 mins relative to control; type: functional
Outline: (§2)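 Male C57Bl/6 mice aged 8–10 weeks; nape shaved under 3% isoflurane the day before, with 15 min chamber acclimation. Peptide given sc 2 h before intradermal histamine dichloride (8.15 mM, 100 μL); vehicle was PBS with 1% MSA. Scratch bouts video-recorded for 15 min, blinded scoring; n = 8–10 per group; one-way ANOVA with Dunnett's test versus vehicle.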

[19] = test system: Mus musculus; assay: In vivo inhibition of Nav1.7 in C57/BL6 mouse model of histamine-induced pruritis assessed as reduction in scratching bouts at 1 mg/kg, sc dosed 2 hrs before histamine challenge and measured for 15 mins relative to control; type: functional; outline: as §2
[20] = test system: Mus musculus; assay: In vivo inhibition of Nav1.7 in C57/BL6 mouse model of histamine-induced pruritis assessed as reduction in scratching bouts at 2 mg/kg, sc dosed 2 hrs before histamine challenge and measured for 15 mins relative to control; type: functional; outline: as §2
[21] = Plasma concentration in C57/BL6 mouse model of histamine-induced pruritis at 0.5 mg/kg, sc; type: ADME, organism-based; details: in vivo
Outline: (§3)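 Dosing was 2 h before an intradermal nape injection of histamine (8.15 mM, 100 μL). Scratching was videorecorded for 15 min by blinded experimenters, and peptide plasma concentrations were analysed from the same study.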

[22] = Plasma concentration in C57/BL6 mouse model of histamine-induced pruritis at 1 mg/kg, sc; type: ADME, organism-based; details: in vivo; outline: as §3
[23] = Plasma concentration in C57/BL6 mouse model of histamine-induced pruritis at 2 mg/kg, sc; type: ADME, organism-based; details: in vivo; outline: as §3
[24] = Ratio of plasma concentration in C57/BL6 mouse model of histamine-induced pruritis at 0.5 mg/kg, sc to IC50 for Nav1.7 in C57/BL6 mouse DRG neurons by whole cell manual patch clamp assay; type: ADME, organism-based; details: in vivo
[25] = Ratio of plasma concentration in C57/BL6 mouse model of histamine-induced pruritis at 1 mg/kg, sc to IC50 for Nav1.7 in C57/BL6 mouse DRG neurons by whole cell manual patch clamp assay; type: ADME, organism-based; details: in vivo
[26] = Ratio of plasma concentration in C57/BL6 mouse model of histamine-induced pruritis at 2 mg/kg, sc to IC50 for Nav1.7 in C57/BL6 mouse DRG neurons by whole cell manual patch clamp assay; type: ADME, organism-based; details: in vivo
[27] = test system: Mus musculus; assay: Toxicity in C57/BL6 mouse assessed as effect on locomotor activity at 2 mg/kg, sc by open field assay; type: organism-based; details: in vivo

Sequence of Sodium channel protein type 9 subunit alpha (Homo sapiens, UniProt Q15858) (Q15858 whole entry): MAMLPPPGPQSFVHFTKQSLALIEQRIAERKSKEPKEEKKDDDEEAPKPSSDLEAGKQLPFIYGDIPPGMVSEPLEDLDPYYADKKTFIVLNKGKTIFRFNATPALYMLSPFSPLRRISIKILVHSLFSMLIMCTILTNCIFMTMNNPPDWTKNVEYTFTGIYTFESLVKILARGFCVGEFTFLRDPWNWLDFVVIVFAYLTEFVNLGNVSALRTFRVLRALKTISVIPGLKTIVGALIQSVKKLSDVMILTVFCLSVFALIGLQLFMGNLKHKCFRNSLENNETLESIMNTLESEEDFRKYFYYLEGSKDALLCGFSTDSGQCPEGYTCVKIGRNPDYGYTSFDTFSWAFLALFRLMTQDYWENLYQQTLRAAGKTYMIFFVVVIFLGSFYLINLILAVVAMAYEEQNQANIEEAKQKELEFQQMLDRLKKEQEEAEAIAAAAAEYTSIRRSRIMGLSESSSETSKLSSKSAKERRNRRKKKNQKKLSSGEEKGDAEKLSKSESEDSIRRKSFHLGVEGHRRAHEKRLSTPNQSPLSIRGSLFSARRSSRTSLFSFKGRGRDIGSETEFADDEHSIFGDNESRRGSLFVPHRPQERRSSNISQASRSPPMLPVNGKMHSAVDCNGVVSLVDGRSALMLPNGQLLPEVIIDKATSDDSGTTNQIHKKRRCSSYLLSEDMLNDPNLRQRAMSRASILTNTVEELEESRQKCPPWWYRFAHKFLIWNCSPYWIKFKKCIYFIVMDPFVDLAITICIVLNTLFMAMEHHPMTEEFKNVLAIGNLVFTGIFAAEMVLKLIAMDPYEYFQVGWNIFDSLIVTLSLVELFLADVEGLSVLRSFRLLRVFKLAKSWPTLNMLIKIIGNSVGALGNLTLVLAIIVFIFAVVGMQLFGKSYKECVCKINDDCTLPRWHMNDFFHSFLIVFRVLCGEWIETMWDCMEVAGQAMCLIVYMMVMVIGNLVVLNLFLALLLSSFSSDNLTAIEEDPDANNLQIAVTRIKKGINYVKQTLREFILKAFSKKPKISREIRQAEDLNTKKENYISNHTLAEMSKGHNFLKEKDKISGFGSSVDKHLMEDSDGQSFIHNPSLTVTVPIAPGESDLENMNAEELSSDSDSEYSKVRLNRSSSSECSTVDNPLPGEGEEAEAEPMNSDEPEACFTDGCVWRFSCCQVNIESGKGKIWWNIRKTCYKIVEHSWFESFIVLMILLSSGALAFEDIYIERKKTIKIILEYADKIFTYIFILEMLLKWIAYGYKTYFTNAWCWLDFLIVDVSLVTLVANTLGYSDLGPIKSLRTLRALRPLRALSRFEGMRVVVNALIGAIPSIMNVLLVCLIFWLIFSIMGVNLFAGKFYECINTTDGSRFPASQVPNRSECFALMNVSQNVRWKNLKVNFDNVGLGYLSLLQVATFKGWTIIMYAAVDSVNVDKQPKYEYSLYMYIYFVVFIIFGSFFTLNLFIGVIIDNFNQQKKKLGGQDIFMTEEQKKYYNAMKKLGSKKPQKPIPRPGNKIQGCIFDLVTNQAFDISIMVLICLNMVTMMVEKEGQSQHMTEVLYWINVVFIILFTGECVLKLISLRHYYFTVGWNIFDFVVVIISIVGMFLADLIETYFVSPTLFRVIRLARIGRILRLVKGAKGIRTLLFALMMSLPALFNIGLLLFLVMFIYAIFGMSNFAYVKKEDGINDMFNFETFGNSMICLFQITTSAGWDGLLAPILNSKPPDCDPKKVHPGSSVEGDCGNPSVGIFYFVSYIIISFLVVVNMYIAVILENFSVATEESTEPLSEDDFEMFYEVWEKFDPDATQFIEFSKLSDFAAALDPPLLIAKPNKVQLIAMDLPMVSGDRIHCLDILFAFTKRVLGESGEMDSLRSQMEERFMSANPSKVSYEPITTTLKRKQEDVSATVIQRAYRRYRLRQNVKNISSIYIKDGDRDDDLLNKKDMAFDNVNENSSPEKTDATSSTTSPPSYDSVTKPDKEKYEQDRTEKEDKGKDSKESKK
Sequence of Sodium channel protein type 10 subunit alpha (Q9Y5Y9 whole entry): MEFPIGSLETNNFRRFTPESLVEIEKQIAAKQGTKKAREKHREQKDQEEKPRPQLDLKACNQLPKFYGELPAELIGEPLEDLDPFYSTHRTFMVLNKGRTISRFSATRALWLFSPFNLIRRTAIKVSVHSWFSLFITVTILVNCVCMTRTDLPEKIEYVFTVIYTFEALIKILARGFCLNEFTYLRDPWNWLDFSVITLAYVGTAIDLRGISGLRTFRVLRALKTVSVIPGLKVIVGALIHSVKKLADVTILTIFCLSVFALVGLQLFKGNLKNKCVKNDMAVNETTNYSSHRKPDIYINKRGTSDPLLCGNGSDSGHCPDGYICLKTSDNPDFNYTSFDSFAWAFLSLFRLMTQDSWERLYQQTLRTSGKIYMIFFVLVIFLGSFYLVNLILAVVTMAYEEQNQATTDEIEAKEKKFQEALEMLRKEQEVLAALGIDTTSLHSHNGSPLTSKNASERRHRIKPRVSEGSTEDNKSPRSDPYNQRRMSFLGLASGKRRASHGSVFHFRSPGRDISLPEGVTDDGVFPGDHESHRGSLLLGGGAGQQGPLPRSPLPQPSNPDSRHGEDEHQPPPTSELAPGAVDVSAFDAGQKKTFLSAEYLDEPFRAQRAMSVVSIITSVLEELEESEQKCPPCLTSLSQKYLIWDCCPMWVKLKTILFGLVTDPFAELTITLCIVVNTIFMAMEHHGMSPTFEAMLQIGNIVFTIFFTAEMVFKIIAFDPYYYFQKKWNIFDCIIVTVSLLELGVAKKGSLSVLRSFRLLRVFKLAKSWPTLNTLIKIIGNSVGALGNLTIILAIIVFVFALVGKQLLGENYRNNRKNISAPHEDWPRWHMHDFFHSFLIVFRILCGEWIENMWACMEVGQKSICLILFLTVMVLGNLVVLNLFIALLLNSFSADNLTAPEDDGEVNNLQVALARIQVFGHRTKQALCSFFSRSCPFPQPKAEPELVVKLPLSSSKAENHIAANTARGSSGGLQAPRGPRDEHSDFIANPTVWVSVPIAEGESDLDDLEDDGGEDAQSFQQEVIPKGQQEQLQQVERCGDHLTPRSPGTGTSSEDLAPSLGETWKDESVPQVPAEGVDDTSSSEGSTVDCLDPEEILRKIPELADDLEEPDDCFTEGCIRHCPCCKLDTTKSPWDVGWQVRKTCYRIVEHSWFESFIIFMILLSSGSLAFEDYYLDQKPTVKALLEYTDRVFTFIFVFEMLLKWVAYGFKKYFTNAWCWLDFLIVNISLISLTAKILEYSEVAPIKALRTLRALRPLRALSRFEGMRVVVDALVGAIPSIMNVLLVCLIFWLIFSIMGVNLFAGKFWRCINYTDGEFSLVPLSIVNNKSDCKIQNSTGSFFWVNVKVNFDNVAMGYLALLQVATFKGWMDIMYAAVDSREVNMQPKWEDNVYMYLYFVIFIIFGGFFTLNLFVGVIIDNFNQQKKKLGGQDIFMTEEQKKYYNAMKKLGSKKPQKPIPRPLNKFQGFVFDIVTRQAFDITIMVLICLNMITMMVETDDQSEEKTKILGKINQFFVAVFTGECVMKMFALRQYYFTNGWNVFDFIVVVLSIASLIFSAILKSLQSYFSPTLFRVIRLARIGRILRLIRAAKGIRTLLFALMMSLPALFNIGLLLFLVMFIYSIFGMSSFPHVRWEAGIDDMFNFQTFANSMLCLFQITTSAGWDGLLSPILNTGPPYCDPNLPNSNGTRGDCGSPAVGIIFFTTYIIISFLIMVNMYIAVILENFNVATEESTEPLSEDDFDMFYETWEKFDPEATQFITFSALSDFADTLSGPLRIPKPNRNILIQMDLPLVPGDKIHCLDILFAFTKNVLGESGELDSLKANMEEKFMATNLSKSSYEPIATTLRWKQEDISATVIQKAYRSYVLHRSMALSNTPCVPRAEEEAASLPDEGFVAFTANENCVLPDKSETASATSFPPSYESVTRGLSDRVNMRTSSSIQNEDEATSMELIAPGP

## C#CC[C@H](N)C(=O)N[C@@H](Cc1ccc(O)cc1)C(=O)N[C@H]1CSSC[C@@H]2NC(=O)[C@@H]3CSSC[C@@H](C(=O)N[C@@H](CCCNC(=N)N)C(=O)N[C@@H](CCCCN)C(=O)N[C@@H](CCC(=O)O)C(=O)N[C@H](C(N)=O)[C@@H](C)CC)NC(=O)[C@H](Cc4c[nH]c5ccc(Br)cc45)NC(=O)[C@H](CC(C)C)NC(=O)[C@H](CCCCN)NC(=O)[C@H](CSSC[C@H](NC(=O)[C@H]([C@@H](C)O)NC(=O)[C@H](Cc4c[nH]c5ccccc45)NC(=O)[C@H](CCCC)NC(=O)[C@H](Cc4c[nH]c5ccccc45)NC(=O)[C@H](CCCCN)NC(=O)[C@H](CCC(N)=O)NC1=O)C(=O)N[C@@H](CC(=O)O)C(=O)N[C@@H](CO)C(=O)N[C@@H](CCCCN)C(=O)N[C@@H](CCCNC(=N)N)C(=O)N[C@@H](C)C(=O)N3)NC(=O)[C@H](CCCNC(=N)N)NC(=O)[C@H](CC(C)C)NC(=O)CNC(=O)[C@H](CCC(=O)O)NC2=O
[1]
  IC50: 0.26 nM
[2]
  IC50: 53 nM
[3]
  IC50: 66 nM
[4]
  IC50: 260 nM
[5]
  IC50: 509 nM
[6]
  AUC(0-t): 3.44 µM·h
[7]
  CL/F: 2.57 mL/min/kg
[8]
  Cmax: 892 nM
[9]
  MRT: 3.55 h
[10]
  half-life: 2.38 h
[11]
  Tmax: 0.5 h
[12]
  Vdss: 0.547 L/kg
[13]
  Drug uptake: Active

## CN(C)CCOC(c1ccccc1)c1ccccc1 [DIPHENHYDRAMINE]
[14]
  inhibition in vivo at 10 mg/kg: 89.7%

## C#CC[C@H](NC(=O)[C@@H](N)CCC(=O)O)C(=O)N[C@H]1CSSC[C@@H]2NC(=O)[C@@H]3CSSC[C@@H](C(=O)N[C@@H](CCCNC(=N)N)C(=O)N[C@@H](CCCCN)C(=O)N[C@@H](CCC(=O)O)C(=O)N[C@H](C(N)=O)[C@@H](C)CC)NC(=O)[C@H](Cc4c[nH]c5ccc(Br)cc45)NC(=O)[C@H](CC(C)C)NC(=O)[C@H](CCCCN)NC(=O)[C@H](CSSC[C@H](NC(=O)[C@H]([C@@H](C)O)NC(=O)[C@H](Cc4c[nH]c5ccccc45)NC(=O)[C@H](CCCC)NC(=O)[C@H](Cc4c[nH]c5ccccc45)NC(=O)[C@H](CCCCN)NC(=O)[C@H](CCC(N)=O)NC1=O)C(=O)N[C@@H](CC(=O)O)C(=O)N[C@@H](CO)C(=O)N[C@@H](C)C(=O)N[C@@H](CCCNC(=N)N)C(=O)N[C@@H](C)C(=O)N3)NC(=O)[C@H](CCCNC(=N)N)NC(=O)[C@H](CC(C)C)NC(=O)CNC(=O)[C@H](CCC(=O)O)NC2=O
[15]
  IC50: > 10000 nM
[1]
  IC50: 0.8 nM
[2]
  IC50: 104 nM
[3]
  IC50: 104 nM
[4]
  IC50: 6640 nM
[5]
  IC50: > 1000 nM
[16]
  IC50: 5.4 nM
[17]
  IC50: 5.1 nM
[6]
  AUC(0-t): 4.5 µM·h
[7]
  CL/F: 2 mL/min/kg
[8]
  Cmax: 1480 nM
[9]
  MRT: 3.7 h
[10]
  half-life: 4.95 h
[11]
  Tmax: 0.5 h
[12]
  Vdss: 0.444 L/kg
[13]
  Drug uptake: Active
[18]
  inhibition in vivo at 0.5 mg/kg: 7.3%
[19]
  inhibition in vivo at 1 mg/kg: 22.5%
[20]
  inhibition in vivo at 2 mg/kg: 88.9%
[21]
  concentration: 122 nM
[22]
  concentration: 300 nM
[23]
  concentration: 535 nM
[24]
  Ratio: 24
[25]
  Ratio: 59
[26]
  Ratio: 105
[27]
  Activity: Non-Toxic

From ChEMBL document CHEMBL4152382, “Discovery of Tarantula Venom-Derived NaV1.7-Inhibitory JzTx-V Peptide 5-Br-Trp24 Analogue AM-6120 with Systemic Block of Histamine-Induced Pruritis” (J Med Chem, 2018)
